Measurements from different studies.
Target: Dual specificity mitogen-activated protein kinase kinase 6 (MAP2K6, Homo sapiens, UniProt P52564)
Sequence (P52564 1-334, as in one of the studies): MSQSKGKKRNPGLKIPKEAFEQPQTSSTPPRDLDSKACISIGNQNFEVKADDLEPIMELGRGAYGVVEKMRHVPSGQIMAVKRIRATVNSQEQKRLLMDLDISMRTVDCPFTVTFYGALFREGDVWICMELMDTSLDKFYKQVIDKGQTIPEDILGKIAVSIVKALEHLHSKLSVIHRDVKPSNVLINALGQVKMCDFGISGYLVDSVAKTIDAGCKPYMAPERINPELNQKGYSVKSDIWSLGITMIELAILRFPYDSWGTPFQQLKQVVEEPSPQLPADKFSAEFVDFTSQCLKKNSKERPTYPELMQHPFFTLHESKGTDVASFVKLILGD

SMILES | test | conditions | remaining binding
CN(c1nccc(-c2cnn3ncccc23)n1)C1CC1 | binding | 1 µM | 100%
CNC(=O)[C@@]12C[C@@H]1[C@@H](n1cnc3c(NC)nc(C#Cc4ccc(Cl)s4)nc31)[C@H](O)[C@@H]2O | binding, competition with immobilised ligand | 10 µM | 17%
N[C@H]1CCN(c2nccc(-c3cnn4ncccc34)n2)C1 | binding | 1 µM | 100%
CNC(=O)[C@@H]1CC[C@@H](n2c(-c3ccc4cnccc4c3)nc3ccc(C(=O)NCc4cccc(C(N)=O)c4)cc32)C1 | binding, competition with immobilised ligand | 1 µM | 100%
Nc1cnc(N2CCc3cc(S(=O)(=O)Nc4c(F)cc(Cl)cc4F)cc(N4CCCC4=O)c32)nc1 | cell-free assay, competition with immobilised ligand | 1 µM | 71%
CN(C)c1nccc(-c2cnn3ncccc23)n1 | binding | 1 µM | 58%
CC1=C(C#N)[C@@H](c2ccc3[nH]nc(C)c3c2)C(C#N)=C(c2ccc(Cl)cc2)N1 | cell-free assay, competition with immobilised ligand | 1 µM | 100%
Cc1cnn2ncc(-c3ccnc(N(C)C)n3)c2c1 | binding | 1 µM | 100%
CS(=O)(=O)N1CCCC(NC(=O)[C@H](CCC2CCCCC2)NC(=O)c2ccc(CNc3ncnc4c3nnn4-c3ccccc3)cc2)C1 (some centres unmarked) | cell-free assay, competition with immobilised ligand | 0.1 µM | 67%
C=CC(=O)N1CCC(C(=O)NCC(=O)N2CCN(c3nc(-c4cnc(N)nc4C(F)F)nc(N4CCOCC4)n3)CC2)CC1 | binding, competition with immobilised ligand | 1 µM | 100%
O=C(NCC1CCOCC1)c1n[nH]cc1NC(=O)c1c(F)cccc1F | binding, competition with immobilised ligand | 1 µM | 95%
C[C@@H]1CCN(c2nccc(-c3cnn4ncccc34)n2)C1 | binding | 1 µM | 100%
C[C@H](c1ccnc(Nc2nc3ccc(-c4cc(N(C)C)ncn4)cc3[nH]2)c1)N1CCN(C(=O)CC(F)(F)F)CC1 | cell-free assay, competition with immobilised ligand | 0.1 µM | 96%
CN(CCCC(F)(F)F)c1nccc(-c2cnn3ncccc23)n1 | binding | 1 µM | 100%
COc1cnc(Nc2cccc(S(N)(=O)=O)c2)nc1N1CCN(c2ccccc2)C(=O)C1 | binding, competition with immobilised ligand | 1 µM | 100%
CC1CCCN1c1nccc(-c2cnn3ncccc23)n1 (centres unmarked) | binding | 1 µM | 100%
C[C@H](NC(=O)c1cnc2n1[C@](C)(Cc1ccc(C#N)cc1)C(=O)N2c1cc(Cl)c(F)c(Cl)c1)C(=O)NC1(c2ccccn2)CC1 | cell-free assay, competition with immobilised ligand | 1 µM | 80%
Cc1cnc(Nc2ccc(C(=O)N3CCC(N4CCCC4)CC3)cc2)nc1-c1cc2ccccc2s1 | binding, competition with immobilised ligand | 1 µM | 30%
Cn1nc(C(=O)NCc2ccc(C(=O)O)cc2)cc1-c1ccc2[nH]ccc2c1 | cell-free assay, competition with immobilised ligand | 0.1 µM | 100%
O=C(c1ccc(Nc2nccc(-c3cc4ccccc4s3)n2)cc1)N1CCC(N2CCCC2)CC1 | binding, competition with immobilised ligand | 1 µM | 33%
CN([C@@H]1CCc2c(CC(=O)O)c3ccccc3n2C1)S(=O)(=O)c1ccc(F)cc1 | cell-free assay, competition with immobilised ligand | 1 µM | 100%
O=C(NCCCN1CCOCC1)c1ccc(Nc2ncc(Cl)c(-c3ccc(Cl)s3)n2)cc1 | binding, competition with immobilised ligand | 1 µM | 87%
C[C@@H](c1ccc(-n2cnc3c(N)ncnc32)cc1)N1CCc2nn(C)c(Cc3ccccc3)c2C1=O | binding, competition with immobilised ligand | 0.1 µM | 90%
